One molecule from ChEMBL document CHEMBL5042517, “Discovery, X-ray Crystallography, and Anti-inflammatory Activity of Bromodomain-containing Protein 4 (BRD4) BD1 Inhibitors Targeting a Distinct New Binding Site” (J Med Chem, 2022) can be followed below.

The source made the active and inactive calls. No cut-off for these calls is given here.

The nature of data set [1]: Cmax in rat at 10 mg/kg, iv. Type of data set: ADME, organism-based. Also on record: route intravenous, dose 10 mg/kg. Conditions: in vivo.
A short description of data set [2]: Antiinflammatory activity in human SAEC assessed as inhibition of Poly(I:C) induced CIG5 expression pretreated for 24 hrs followed by Poly(I:C) addition for 4 hrs by qRT-PCR analysis. In kind it is functional, cell-based. In outline: (§1)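 Poly(I:C) 10 μg/mL then added for 4 h. CIG5 or IL-6 mRNA measured by qRT-PCR (ΔΔCt, PPIA normalized). IC50 from a four-parameter fit, mean ± SD of three independent runs.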

A short description of data set [3]: Antiinflammatory activity in human SAEC assessed as inhibition of Poly(I:C) induced IL-6 expression pretreated for 24 hrs followed by Poly(I:C) addition for 4 hrs by qRT-PCR analysis. Type of data set: functional, cell-based. In short, it runs like this: as §1
Data set [4] concerns the target Bromodomain-containing protein 3 (Homo sapiens, UniProt Q15059). Put plainly: Binding affinity BRD3 BD2 (unknown origin) incubated for 1 hr by TR-FRET assay. (In general: In TR-FRET formats the signal depends on donor and acceptor labels being close together.)
In data set [5] the target is T1, Bromodomain testis-specific protein (Homo sapiens, UniProt Q58F21). Put plainly: Binding affinity BRDT BD1 (unknown origin) incubated for 1 hr by TR-FRET assay.
The target of data set [6] is T1, Bromodomain testis-specific protein. Nature of the data set: Binding affinity BRDT BD2 (unknown origin) incubated for 1 hr by TR-FRET assay.
Data set [7] in a line: AUC (0 to t) in rat at 10 mg/kg, iv. In kind it is ADME, organism-based. On the set-up: dose 10 mg/kg. Particulars: in vivo.
Data set [8] is described as follows: Volume of distribution at steady state in rat at 20 mg/kg, po. In kind it is ADME, organism-based. Particulars: in vivo.
The subject of data set [9] is Mus musculus. Nature of the data set: Antiinflammatory activity in C57BL/6 mouse model of poly(I:C)-induced acute airway inflammation assessed as decrease in KC level in BALF at 10 mg/kg, po administered 1 day prior to poly(I:C) stimulation. In kind it is functional, organism-based.
The subject of data set [10] is Mus musculus. Nature of the data set: Antiinflammatory activity in C57BL/6 mouse model of poly(I:C)-induced acute airway inflammation assessed as decrease in H3K122Ac accumulation in lung tissue at 10 mg/kg, po administered 1 day prior to poly(I:C) stimulation by immunofluorescence analysis. In kind it is functional, organism-based. In outline: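 Same mouse model: 10 mg/kg po one day before, plus a second dose with intranasal poly(I:C) (300 μg). Lungs collected one day later. H3K122Ac detected by immunofluorescence on paraffin lung sections and quantified as fold change in total fluorescence intensity.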

Data set [11] addresses T2, Bromodomain-containing protein 4 (Homo sapiens, UniProt O60885).
In data set [12] the target is T2, Bromodomain-containing protein 4. This is another data set of the same source.
The target is the same in data set [13]. This is another data set of the same source.
The target is the same in data set [14]. This is another data set of the same source.
Data set [15] has the same target. This is another data set of the same source.
The target is the same in data set [16]. This is another data set of the same source.
Data set [17] shares this target. The source holds these as a separate data set.
The test system of data set [18] is Bromodomain-containing protein 4 (Homo sapiens), O60885 [E151A].
The test system is the same in data set [19]. The source holds these as a separate data set.
Data set [20] shares this test system. The source holds these as a separate data set.

Sequence of Bromodomain-containing protein 3 (Q15059 whole entry): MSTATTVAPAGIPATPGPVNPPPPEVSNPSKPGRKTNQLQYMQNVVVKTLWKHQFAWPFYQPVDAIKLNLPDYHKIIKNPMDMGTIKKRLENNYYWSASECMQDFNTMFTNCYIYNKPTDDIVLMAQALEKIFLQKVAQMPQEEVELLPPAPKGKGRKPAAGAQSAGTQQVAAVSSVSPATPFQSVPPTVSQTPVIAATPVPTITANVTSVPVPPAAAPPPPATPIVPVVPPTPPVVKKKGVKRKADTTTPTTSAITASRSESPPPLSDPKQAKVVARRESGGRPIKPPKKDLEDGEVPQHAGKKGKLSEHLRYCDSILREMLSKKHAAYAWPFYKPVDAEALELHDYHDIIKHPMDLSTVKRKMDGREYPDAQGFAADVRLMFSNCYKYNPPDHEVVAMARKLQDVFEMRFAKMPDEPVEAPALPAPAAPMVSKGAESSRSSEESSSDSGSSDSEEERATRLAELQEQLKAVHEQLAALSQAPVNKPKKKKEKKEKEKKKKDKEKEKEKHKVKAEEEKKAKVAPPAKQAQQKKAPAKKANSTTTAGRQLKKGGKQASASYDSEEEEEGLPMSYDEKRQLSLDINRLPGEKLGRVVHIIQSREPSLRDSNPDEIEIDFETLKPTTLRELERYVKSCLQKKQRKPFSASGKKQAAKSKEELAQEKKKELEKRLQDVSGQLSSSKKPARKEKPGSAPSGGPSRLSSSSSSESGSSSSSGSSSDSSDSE

The term Cmax denotes the maximum level reached in the sampled fluid or tissue. For orientation: IC50 means the point on the concentration scale where inhibition reaches its midpoint. A word on the AUC(0-t): it is exposure summed from dosing to a finite time, without extrapolation to infinity. Usually ΔTm stands for the change in melting temperature against a reference sample. `O=C(Nc1ccc(C(F)(F)F)cc1)Nc1ccc(S(=O)(=O)N2CCC[C@H]2CN2CCOCC2)cc1` yielded a Cmax in [1] of 1920 ng/mL. Also, the IC50 in data set [2] stood at 200 nM; in [3], 370 nM; in data set [4] it was 2000 nM; in [5], 2420 nM; in data set [6], 1900 nM. The molecule further yielded an AUC(0-t) in data set [7] of 2170 ng·h/mL. In data set [8], this molecule showed a Vdss of 170 L/kg. In addition, the result with Mus musculus [9] was inactive. In the data set with Mus musculus [10], the result was Active. In addition, the ΔTm is 4.5 °C in data set [11]; 6.6 °C in data set [12]; 0.7 °C in [13]; 15.8 °C in data set [14]; 15.5 °C in data set [15]; 0.6 °C in data set [16]. The ΔTm in data set [17] amounted to 0.6 °C; in data set [18], 0.7 °C; in data set [19] it was 0.5 °C; in [20], 0.4 °C.
